Screens from PubChem.
Only some compounds are listed: those with a hit (about 3.7% of all), similar ones and a draw of the others.
KCNQ1 inh = inhibitors of human KCNQ1 potassium channel; CHO-K1 KCNQ1, FluxOR thallium flux fluorescence; hits give high values; B-score at 10 µM; 310,000 compounds, 1.3% hits; P51787;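 active = compounds whose thallium flux B-score, printed positive for inhibition, exceeds three library SD while starting fluorescence stays within three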;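 note: channel opened by potassium depolarization with thallium stimulus after 20 min compound exposure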
hERG protect = shields human hERG channel from block by proarrhythmic agents; CHO-hERG, FluxOR thallium flux, dofetilide IC70 present; activation (rescue from dofetilide block), less the hit threshold, % at 10 µM; 310,000 compounds, 0.51% hits; AID 1511;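 active = activation above the mean of controls blocked by dofetilide plus 5 SD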;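 note: thallium influx through hERG after potassium depolarization seen as dye fluorescence rise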
KCNQ1 pot = human KCNQ1 channel potentiation or activation; P51787; AID 2648; 310,000 compounds, 0.35% hits; B-score at 10 µM; CHO-K1 KCNQ1, thallium flux FluxOR fluorescence; hits give high values;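 active = fluorescence ratio B-score, a plate-corrected score, at least three library SD, with initial intensity B-score within 5 SD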
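System: Stable KCNQ1 CHO-K1 line | Incubation: 90 min dye loading and 20 min compound exposure, both at room temperature | Measure: Ratio B score | Medium: Assay buffer for compound exposure, DMSO matched across wells | Compound dosing: Single-concentration screen | Probe or stimulus: K+/Tl+ depolarizing stimulus | Measured by: Kinetic FluxOR fluorescence, 10 s baseline plus 110 s post-stimulus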
Kir21 block = blocks the mouse Kir2.1 inward-rectifier potassium channel; B-score at 10 µM; HEK293-Kir2.1, FluxOR thallium flux fluorescence; hits give low values; AID 1672; 310,000 compounds, 0.85% hits;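 active = fluorescence ratio B-score at or below minus 3 SD of library scores, with starting-brightness B-score within 2 SD, cut at about -4.2 in these data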;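 note: channel flux triggered by added potassium and thallium sulfate stimulus; B-score of peak minus minimum fluorescence over baseline after thallium stimulus; more negative B-score means stronger Kir2.1 block with less thallium influx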
KCNK3 block = human KCNK3 channel inhibition, primary screen; 340,000 compounds, 0.84% hits; AID 602410; CHO-KCNK3 thallium flux, FluxOR fluorescence; hits give low values; B-score at 10 µM; O14649;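 active = B-score under library mean minus 4 SD, starting fluorescence ratio at most library mean plus 5 SD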;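 note: more negative B-score means stronger inhibition of thallium flux through KCNK3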
Target sequence (O14649 whole entry, looked up): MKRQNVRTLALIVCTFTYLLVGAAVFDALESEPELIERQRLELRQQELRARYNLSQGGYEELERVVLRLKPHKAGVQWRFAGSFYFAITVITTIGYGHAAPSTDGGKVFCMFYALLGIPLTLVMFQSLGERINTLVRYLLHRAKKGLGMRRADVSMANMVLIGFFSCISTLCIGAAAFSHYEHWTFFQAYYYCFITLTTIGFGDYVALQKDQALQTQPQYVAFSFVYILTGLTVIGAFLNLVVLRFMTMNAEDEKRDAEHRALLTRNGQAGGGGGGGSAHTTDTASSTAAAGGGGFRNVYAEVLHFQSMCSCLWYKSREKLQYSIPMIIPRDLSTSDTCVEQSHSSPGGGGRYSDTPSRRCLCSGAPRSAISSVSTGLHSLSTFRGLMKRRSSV
KCNK9 block = inhibitors of human KCNK9 two-pore domain potassium channel; Q9NPC2; HEK293 KCNK9, FluxOR thallium flux fluorescence; hits give low values; B-score at 10 µM; 310,000 compounds, 1.2% hits; AID 488922;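 active = ratio B-score over 3 SD below the library mean, with starting fluorescence within 5 SD of its mean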;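 note: negative B-score means less thallium flux so channel inhibition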
Of the large screens only hits and unclear results are named; the others gave an inactive call.

Cc1c(Cl)cccc1NC(=S)NCCc1ccc(C(F)(F)F)cc1	KCNQ1 inh 7
COC(=O)c1cc2ccsc2n1Cc1nc(-c2cccc(Cl)c2)oc1C	KCNK9 block -7.3
CCN1CCc2c(sc(NC(=O)c3ccc(S(=O)(=O)N(C)c4ccccc4)cc3)c2C(=O)NC)C1	KCNQ1 inh 21
COc1ccc(-c2noc(CSc3nnc(CCc4ccccc4)n3-c3ccccc3)n2)cc1OC	KCNK3 block -9.7
Cc1cccc(N2C(=O)/C(=C\c3ccc(OC(F)F)cc3)c3ccccc3C2=O)c1	Kir21 block -4.3
Cc1c(/C=N/NC(=O)c2cccs2)c2ccccc2n1Cc1ccccc1Cl	KCNK3 block -9.31, KCNK9 block -7.7
Cc1cccc(NC(=O)CCS(=O)(=O)c2cccc3nsnc23)c1C	none
CCN1CCc2c(sc(NC(=O)c3ccc4ccccc4c3)c2C(N)=O)C1	KCNK9 block -6.85
COc1cc(/C=C2/CC/C(=C/c3ccc(O)c(OC)c3)C2=O)ccc1O	KCNK3 block -9.1, KCNK9 block -7.37
C=C(C)COc1ccc(-c2[nH]ncc2Oc2ccccc2OCC)c(O)c1	none
Cc1ccc(S(=O)(=O)N2CCOCC2)cc1NC(=O)COC(=O)Cc1ccc(Cl)cc1	none (no result: KCNQ1 inh, hERG protect, KCNQ1 pot, Kir21 block, KCNK9 block)
CCNc1ncnc2c1cnn2C1CCCCO1 (stereo not drawn)	none (no result: KCNQ1 inh, hERG protect, KCNQ1 pot, Kir21 block, KCNK9 block)
S=C(Nc1ccccc1)Nc1ccc(Br)cc1	KCNQ1 inh 6
O=[N+]([O-])c1cc(S(=O)(=O)C(F)(F)F)ccc1NCC1CCCO1 (stereo not drawn)	none
CC1C/C(=N/Nc2ccc([N+](=O)[O-])cc2[N+](=O)[O-])CC(C)(C)C1 (stereo not drawn)	KCNQ1 inh 7
Cc1oc(-c2cc(F)cc(F)c2)nc1CN1CCN(C(=O)c2ccco2)CC1	none
CCc1nc(Nc2ccc(O)cc2)c2oc3ccccc3c2n1	none
CCCCn1c(N)c(N(CCOC)C(=O)c2cc(S(=O)(=O)N3CCOCC3)ccc2Cl)c(=O)[nH]c1=O	none (no result: KCNQ1 inh, hERG protect, KCNQ1 pot, Kir21 block, KCNK9 block)
O=C(CN(C(=O)c1csnn1)c1cccc(F)c1)NCc1ccc2c(c1)OCO2	none
CCc1ccc(C(=O)NNC(=O)c2cccc(S(=O)(=O)N3CCN(C)CC3)c2)cc1	none (no result: KCNQ1 inh, hERG protect, KCNQ1 pot, Kir21 block, KCNK9 block)
CC(O)CNCCCOc1ccc(Cl)cc1C(C)(C)C (stereo not drawn)	Kir21 block -6.19
CCOC(=O)C1=C(c2ccccc2)NC(=O)NC1c1ccc(O)c(Cl)c1 (stereo not drawn)	hERG protect 13, Kir21 block -7.8
COc1cc(CNC2CCCC2)cc(OC)c1OC	none
CSc1ccc(C(=O)C2CCCN(C(=O)c3nn(C)c(=O)c4ccccc34)C2)cc1 (stereo not drawn)	none
CCn1c2ccccc2c2cc(NC(=O)COc3ccccc3)ccc21	hERG protect 5.4
N#Cc1ccc(/C=N/NC(=O)c2cc(-c3cccs3)nc3ccccc23)cc1	KCNQ1 inh 6
COc1cc(/C=C(/C(=O)c2cccs2)c2nc3ccccc3[nH]2)ccc1O	Kir21 block -4.41
O=C(OC(c1ccccc1)c1nccc2ccccc12)c1cc([N+](=O)[O-])cc([N+](=O)[O-])c1 (stereo not drawn)	none
O=C(COC(=O)/C=C/c1ccc(F)cc1)NCc1ccco1	hERG protect 39
Cn1ncc(Br)c1NC(=O)c1cc(Cl)cc(Cl)c1	none
CCn1c2ccccc2c2cc(Nc3cc(C)nc4ncnn34)ccc21	Kir21 block -7.6
COC(=O)C(Cc1ccccc1)NC(=O)CNC(=O)c1ccccc1OC (stereo not drawn)	none
Cn1c(COc2ccccc2O)[n+](C)c2ccccc21	none
Cc1ccc(NC(=S)NCCc2c[nH]c3ccccc23)c(C)c1	Kir21 block -7.3
COc1ccc(CNC(=O)c2sc3nc4c(c(C(F)(F)F)c3c2N)CCC4)cc1	Kir21 block -5.1 (no result: KCNK3 block)
CCc1ccc(-c2cc(C)no2)cc1S(=O)(=O)N1CCN(C(=O)c2ccco2)CC1	none
CCOC(=O)c1oc2ccc(S(=O)(=O)n3nc(-c4ccccc4)cc3N)cc2c1C	none
CN(CCCNC(=O)c1cc2c(Cl)nc3ccccc3c2s1)Cc1ccccc1	Kir21 block -4.97
C=CC[n+]1ccc(/C=C2\C=Cc3cc(C)ccc3N2CC)c2ccccc21	KCNK3 block -15 (no result: KCNQ1 inh, hERG protect, KCNQ1 pot, Kir21 block, KCNK9 block)
COc1ccc(CNCC(O)(c2ccccc2)c2ccc(Cl)cc2)cc1 (stereo not drawn)	Kir21 block -5.9
